Measured values reported in ChEMBL document CHEMBL1142636 (2000).

How the values were obtained:
[1] = tested on: UO-31; assay: Growth inhibition of human UO31 cells; type: functional
Outline: (§1)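 Tested at the NCI in its human disease-oriented in vitro screen of 60 tumour cell lines, following the Monks et al. methods. Activity is expressed as GI50, given as log molar values.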

[2] = tested on: TK-10; assay: Growth inhibition of human TK10 cells; type: functional; outline: as §1
[3] = tested on: SN12C; assay: Growth inhibition of human SN12C cells; type: functional; outline: as §1
[4] = tested on: RXF 393; assay: Growth inhibition of human […] cells; type: functional
[5] = tested on: ACHN; assay: Growth inhibition of human ACHN cells; type: functional
[6] = tested on: SK-OV-3; assay: Growth inhibition of human SK-OV-3 cells; type: functional; outline: as §1
[7] = Growth inhibition of human OVACR8 cells; type: functional
[8] = Growth inhibition of human OVACR5 cells; type: functional
[9] = Growth inhibition of human OVACR4 cells; type: functional
[10] = Growth inhibition of human […] cells; type: functional
[11] = tested on: IGROV-1; assay: Growth inhibition of human IGROV1 cells; type: functional
[12] = tested on: UACC-62; assay: Growth inhibition of human UACC62 cells; type: functional; outline: as §1
[13] = tested on: SK-MEL-5; assay: Growth inhibition of human SK-MEL-5 cells; type: functional; outline: as §1
[14] = tested on: SK-MEL-28; assay: Growth inhibition of human SK-MEL-28 cells; type: functional; outline: as §1
[15] = tested on: SK-MEL-2; assay: Growth inhibition of human SK-MEL-2 cells; type: functional; outline: as §1
[16] = tested on: M19-MEL; assay: Growth inhibition of human M19-MEL cells; type: functional
[17] = tested on: M14; assay: Growth inhibition of human M14 cells; type: functional
[18] = tested on: Malme-3M; assay: Growth inhibition of human MALME-3M cells; type: functional
[19] = tested on: LOX IMVI; assay: Growth inhibition of human LOX IMVI cells; type: functional
[20] = tested on: XF498; assay: Growth inhibition of human XF498 cells; type: functional; outline: as §1
[21] = tested on: U-251; assay: Growth inhibition of human U251 cells; type: functional; outline: as §1
[22] = tested on: SNB-75; assay: Growth inhibition of human SNB75 cells; type: functional; outline: as §1
[23] = tested on: SNB-19; assay: Growth inhibition of human SNB19 cells; type: functional; outline: as §1
[24] = tested on: SF-539; assay: Growth inhibition of human SF539 cells; type: functional; outline: as §1
[25] = tested on: SF-268; assay: Growth inhibition of human SF268 cells; type: functional; outline: as §1
[26] = tested on: SW-620; assay: Growth inhibition of human SW620 cells; type: functional; outline: as §1
[27] = tested on: KM-20L2; assay: Growth inhibition of human KM20L2 cells; type: functional
[28] = tested on: KM12; assay: Growth inhibition of human KM12 cells; type: functional
[29] = tested on: HT-29; assay: Growth inhibition of human HT29 cells; type: functional
[30] = tested on: HCT-15; assay: Growth inhibition of human HCT15 cells; type: functional
[31] = tested on: HCT-116; assay: Growth inhibition of human HCT116 cells; type: functional
[32] = tested on: HCC 2998; assay: Growth inhibition of human HCC2998 cells; type: functional
[33] = tested on: DLD-1; assay: Growth inhibition of human DLD1 cells; type: functional
[34] = tested on: COLO 205; assay: Growth inhibition of human COLO205 cells; type: functional
[35] = tested on: DMS-273; assay: Growth inhibition of human DMS273 cells; type: functional
[36] = Growth inhibition of human DMS144 cells; type: functional
[37] = Growth inhibition of human LXFL529 cells; type: functional; conditions: LXFL 529
[38] = tested on: NCI-H522; assay: Growth inhibition of human NCI-H522 cells; type: functional
[39] = tested on: NCI-H460; assay: Growth inhibition of human NCI-H460 cells; type: functional
[40] = tested on: NCI-H322M; assay: Growth inhibition of human NCI-H322M cells; type: functional
[41] = tested on: NCI-H226; assay: Growth inhibition of human NCI-H226 cells; type: functional
[42] = tested on: HOP-92; assay: Growth inhibition of human HOP92 cells; type: functional
[43] = tested on: HOP-62; assay: Growth inhibition of human HOP62 cells; type: functional
[44] = tested on: A549; assay: Growth inhibition of human A549 cells; type: functional
[45] = tested on: SR; assay: Growth inhibition of human SR cells; type: functional; outline: as §1
[46] = Growth inhibition of human RPMI8266 cells; type: functional
[47] = tested on: MOLT-4; assay: Growth inhibition of human MOLT4 cells; type: functional
[48] = tested on: K562; assay: Growth inhibition of human K562 cells; type: functional
[49] = Growth inhibition of human HL60(TB) cells; type: functional, HL-60(TB); conditions: HL-60
[50] = tested on: CCRF-CEM; assay: Growth inhibition of human CCRF-CEM cells; type: functional
[51] = tested on: Hs-578T; assay: Growth inhibition of human HS578T cells; type: functional
[52] = tested on: MDA-MB-231; assay: Growth inhibition of human MDA-MB-231 cells; type: functional
[53] = tested on: MCF7; assay: Growth inhibition of human MCF7 cells; type: functional
[54] = tested on: DU-145; assay: Growth inhibition of human DU145 cells; type: functional
[55] = tested on: PC-3; assay: Growth inhibition of human PC3 cells; type: functional
[56] = tested on: A498; assay: Growth inhibition of human A498 cells; type: functional
[57] = tested on: 786-0; assay: Growth inhibition of human 786-0 cells; type: functional
[58] = tested on: UACC-257; assay: Growth inhibition of human UACC257 cells; type: functional; outline: as §1
[59] = tested on: SF-295; assay: Growth inhibition of human SF295 cells; type: functional; outline: as §1
[60] = tested on: NCI-H23; assay: Growth inhibition of human NCI-H23 cells; type: functional
[61] = tested on: MDA-MB-435; assay: Growth inhibition of human MDA-MB-435 cells; type: functional
[62] = tested on: MDA-N; assay: Growth inhibition of human MDA-N cells; type: functional
[63] = tested on: BT-549; assay: Growth inhibition of human BT549 cells; type: functional
[64] = tested on: T47D; assay: Growth inhibition of human T47D cells; type: functional; outline: as §1
[65] = Growth inhibition of human MCF7/ADR-RES cells; type: functional; conditions: NCI/ADR-RES
[66] = tested on: HOP-18; assay: Growth inhibition of human HOP18 cells; type: functional

Structure (SMILES): Cc1cc2c(cc1O)[nH]c1cc3c(cc12)C=CC(C)(C)O3
- GI50 [1]: 11.5 µM
- GI50 [2]: 25.1 µM
- GI50 [3]: 6.31 µM
- GI50 [4]: 4.9 µM
- GI50 [5]: 9.33 µM
- GI50 [6]: 25.1 µM
- GI50 [7]: 4.57 µM
- GI50 [8]: 17.8 µM
- GI50 [9]: 10.5 µM
- GI50 [10]: 7.24 µM
- GI50 [11]: 22.9 µM
- GI50 [12]: 6.76 µM
- GI50 [13]: 17.4 µM
- GI50 [14]: 14.5 µM
- GI50 [15]: 25.1 µM
- GI50 [16]: 19.5 µM
- GI50 [17]: 6.03 µM
- GI50 [18]: 10 µM
- GI50 [19]: 3.98 µM
- GI50 [20]: 25.1 µM
- GI50 [21]: 6.03 µM
- GI50 [22]: 11.2 µM
- GI50 [23]: 25.1 µM
- GI50 [24]: 4.07 µM
- GI50 [25]: 6.76 µM
- GI50 [26]: 7.59 µM
- GI50 [27]: 9.33 µM
- GI50 [28]: 5.25 µM
- GI50 [29]: 11.7 µM
- GI50 [30]: 8.71 µM
- GI50 [31]: 12.9 µM
- GI50 [32]: 6.76 µM
- GI50 [33]: 12.9 µM
- GI50 [34]: 25.1 µM
- GI50 [35]: 5.01 µM
- GI50 [36]: 10.7 µM
- GI50 [37]: 9.33 µM
- GI50 [38]: 8.32 µM
- GI50 [39]: 5.37 µM
- GI50 [40]: 13.2 µM
- GI50 [41]: 19.1 µM
- GI50 [42]: 9.77 µM
- GI50 [43]: 7.94 µM
- GI50 [44]: 6.46 µM
- GI50 [45]: 6.46 µM
- GI50 [46]: 9.12 µM
- GI50 [47]: 0.00324 µM
- GI50 [48]: 25.1 µM
- GI50 [49]: 6.92 µM
- GI50 [50]: 20 µM

Structure (SMILES): C=C(C)C(O)CCC1(C)C=Cc2c(c(C)cc3c2[nH]c2ccccc23)O1 (centres undefined)
- GI50 [51]: 3.16 µM
- GI50 [52]: 3.47 µM
- GI50 [53]: 12.3 µM
- GI50 [54]: 12.6 µM
- GI50 [55]: 6.61 µM
- GI50 [1]: 12 µM
- GI50 [2]: 14.1 µM
- GI50 [3]: 9.55 µM
- GI50 [4]: 2.75 µM
- GI50 [5]: 4.47 µM
- GI50 [56]: 13.5 µM
- GI50 [57]: 3.89 µM
- GI50 [6]: 11 µM
- GI50 [7]: 10.7 µM
- GI50 [8]: 2.09 µM
- GI50 [9]: 16.6 µM
- GI50 [10]: 10.2 µM
- GI50 [11]: 8.32 µM
- GI50 [58]: 8.13 µM
- GI50 [13]: 10 µM
- GI50 [15]: 2.09 µM
- GI50 [17]: 6.61 µM
- GI50 [18]: 11.2 µM
- GI50 [19]: 3.09 µM
- GI50 [21]: 5.37 µM
- GI50 [22]: 3.31 µM
- GI50 [23]: 11.5 µM
- GI50 [24]: 3.63 µM
- GI50 [59]: 4.37 µM
- GI50 [25]: 5.62 µM
- GI50 [26]: 5.13 µM
- GI50 [28]: 2 µM
- CC50 ([28]; read-out: pLC50 (the source's name) (converted)): 9.33 µM
- GI50 [29]: 1.7 µM
- LC50 [29]: 6.17 µM
- GI50 [30]: 1.95 µM
- GI50 [31]: 9.77 µM
- GI50 [32]: 2.19 µM
- GI50 [34]: 2.45 µM
- GI50 [38]: 3.31 µM
- GI50 [39]: 2.34 µM
- GI50 [40]: 7.94 µM
- GI50 [60]: 10.7 µM
- GI50 [41]: 6.31 µM
- GI50 [42]: 10.2 µM
- GI50 [43]: 2.45 µM
- GI50 [44]: 5.01 µM
- GI50 [45]: 4.47 µM
- GI50 [46]: 2.95 µM
- GI50 [47]: 3.47 µM
- GI50 [48]: 2.75 µM
- GI50 [49]: 4.27 µM
- GI50 [50]: 4.17 µM
- GI50 [61]: 8.32 µM
- GI50 [62]: 3.55 µM
- GI50 [63]: 12.9 µM
- GI50 [64]: 7.76 µM
- GI50 [65]: 8.91 µM

Structure (SMILES): COc1cc(C)cc2c1[nH]c1ccccc12 [MURRAYAFOLINE A]
- GI50 [1]: 15.1 µM
- GI50 [2]: 25.1 µM
- GI50 [3]: 14.1 µM
- GI50 [4]: 9.33 µM
- GI50 [5]: 23.4 µM
- GI50 [57]: 9.33 µM
- GI50 [6]: 20.9 µM
- GI50 [7]: 7.41 µM
- GI50 [8]: 24.5 µM
- GI50 [9]: 25.1 µM
- GI50 [10]: 8.91 µM
- GI50 [11]: 14.8 µM
- GI50 [12]: 15.1 µM
- GI50 [13]: 9.12 µM
- GI50 [14]: 16.2 µM
- GI50 [15]: 7.41 µM
- GI50 [16]: 18.2 µM
- GI50 [17]: 7.24 µM
- GI50 [18]: 8.13 µM
- GI50 [19]: 12.6 µM
- GI50 [20]: 22.4 µM
- GI50 [21]: 10.5 µM
- GI50 [22]: 25.1 µM
- GI50 [23]: 25.1 µM
- GI50 [24]: 6.03 µM
- GI50 [25]: 14.5 µM
- GI50 [26]: 8.32 µM
- GI50 [27]: 7.59 µM
- GI50 [28]: 8.13 µM
- GI50 [29]: 7.76 µM
- GI50 [30]: 7.41 µM
- GI50 [31]: 11.5 µM
- GI50 [32]: 14.8 µM
- GI50 [33]: 10.5 µM
- GI50 [34]: 12.3 µM
- GI50 [35]: 7.76 µM
- GI50 [36]: 9.55 µM
- GI50 [37]: 18.2 µM
- GI50 [38]: 4.27 µM
- GI50 [39]: 7.76 µM
- GI50 [40]: 12.9 µM
- GI50 [41]: 8.51 µM
- GI50 [42]: 23.4 µM
- GI50 [43]: 6.31 µM
- GI50 [66]: 0.288 µM
- GI50 [44]: 1.15 µM
- GI50 [45]: 10.2 µM
- GI50 [46]: 8.71 µM
- GI50 [48]: 25.1 µM
- GI50 [49]: 6.92 µM
- GI50 [50]: 15.5 µM
